Measured values from different studies.
Each line is one published result; the experiments were not run side by side.
Botulinum neurotoxin type A protease: Botulinum neurotoxin type A, protease (Clostridium botulinum, UniProt P0DPI0)
Slc6a3: Sodium-dependent dopamine transporter (Slc6a3, Rattus norvegicus, UniProt P23977)
Cnr1: Cannabinoid receptor 1 (Cnr1, Rattus norvegicus, UniProt P20272)
NA: Neuraminidase (NA, Influenza A virus, UniProt Q9IGQ6)

SMILES | target | effect on | mode | technique | notes | quantity | value
O=C1C=CC(=O)N1Cc1ccc(Cl)cc1Cl | Botulinum neurotoxin type A protease | enzyme activity | inhibitor |  |  | IC50 | 80000 nM
CC(C)NC(C)C(=O)c1cccc(Cl)c1 (stereo not shown) | Slc6a3 | transporter uptake | inhibitor | radiometric |  | IC50 | 537 nM
O=S(=O)(c1ccc(O)c2nc(Cl)ccc12)N1CCc2c(Cl)cccc21 | Botulinum neurotoxin type A protease | enzyme activity | inhibitor |  |  | IC50 | > 30000 nM
CC(C)(C)C(NC(=O)c1cn(CCCCCF)c2ccccc12)C(=O)O (stereo not shown) | Cnr1 | ligand displacement |  | radioligand | cell membranes | IC50 | 3340 nM
CC1=CC(=O)C2(O1)C(c1cc3oc(=O)c4cc(O)c(O)cc4c3c(=O)o1)=Cc1cc(O)c(O)cc12 (stereo not shown) | NA | enzyme activity | inhibitor |  |  | IC50 | 8100 nM
CC(Cc1cccc(Cl)c1)NC(C)(C)C (stereo not shown) | Slc6a3 | transporter uptake | inhibitor | radiometric |  | IC50 | 938 nM
COC(=O)C(NC(=O)c1cn(CCCCCF)c2ccccc12)C(C)(C)C (stereo not shown) | Cnr1 | ligand displacement |  | radioligand | cell membranes | IC50 | 2 nM
CCCCCCC(C)(C)c1cc(O)c2c(c1)OC(C)(C)[C@@H]1CC=C(C)C[C@@H]21 | Cnr1 | ligand displacement |  | radioligand |  | Ki | 0.9 nM
CN(C)CCc1c[nH]c2ccccc12 | 5-hydroxytryptamine receptor 1B (HTR1B, Homo sapiens, UniProt P28222) | ligand displacement |  | radioligand |  | Ki | 130 nM
CN1[C@H]2CC[C@@H]1[C@@H](c1cc(-c3ccccc3)no1)[C@H](OC(c1ccc(F)cc1)c1ccc(F)cc1)C2 | Slc6a3 | ligand displacement |  | radioligand | cell membranes | Ki | 14 nM
O=C1C=C(/C=C/c2ccc(O)c(O)c2)OC12C(c1cc3oc(=O)c4cc(O)c(O)cc4c3c(=O)o1)=Cc1cc(O)c(O)cc12 (stereo not shown) | NA | enzyme activity | inhibitor |  |  | IC50 | 8000 nM
CC(N)C(=O)c1cccc(Cl)c1 (stereo not shown) | Slc6a3 | transporter uptake | inhibitor | radiometric |  | IC50 | 399 nM
CCOC(=O)C1C(OC(c2ccc(F)cc2)c2ccc(F)cc2)CC2CCC1N2CCN (racemic) | Slc6a3 | ligand displacement |  | radioligand | cell membranes | Ki | 17.2 nM
